Measurements as given in ChEMBL document CHEMBL4325907, “Diaryl hydroxylamines as pan or dual inhibitors of indoleamine 2,3-dioxygenase-1, indoleamine 2,3-dioxygenase-2 and tryptophan dioxygenase” (Eur J Med Chem, 2019).

Legend:
[1] = Cytotoxicity against human HeLa cells assessed as cell viability up to 100 uM relative to control; assay type: cell-based; details: read-out: Activity
[2] = target: T1, Indoleamine 2,3-dioxygenase 2 (Mus musculus, UniProt Q8R0V5); assay: Inhibition of mouse IDO2 expressed in human T-REx cells using L-tryptophan as substrate after 20 hrs; assay type: cell-based
T1 sequence (Q8R0V5 whole entry): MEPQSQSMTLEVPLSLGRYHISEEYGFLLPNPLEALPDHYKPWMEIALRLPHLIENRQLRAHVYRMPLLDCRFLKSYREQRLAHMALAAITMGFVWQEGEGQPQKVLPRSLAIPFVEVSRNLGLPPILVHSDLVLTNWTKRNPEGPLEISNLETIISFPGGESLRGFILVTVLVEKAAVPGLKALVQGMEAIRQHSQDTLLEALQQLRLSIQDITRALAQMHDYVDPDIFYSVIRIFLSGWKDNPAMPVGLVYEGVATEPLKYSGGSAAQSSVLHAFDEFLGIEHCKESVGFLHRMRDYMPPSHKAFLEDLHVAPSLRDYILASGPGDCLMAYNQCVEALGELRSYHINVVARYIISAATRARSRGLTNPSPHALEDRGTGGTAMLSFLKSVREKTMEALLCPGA
Procedure, shortened: (§1)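 HeLa cells (endogenous human IDO1) were induced with 100 ng/mL IFNγ for 24 h at 100 μM Trp. T-REx cells carried tet-regulated human TDO (2 ng/mL doxycycline, 24 h, 100 μM Trp) or mouse IDO2 (doxycycline plus 8 mM 5-aminolevulinic acid, 20 μM hemin, 4 mM Trp, 48 h). After induction, compound serial dilutions were added in medium with final Trp 100 μM (IDO1/TDO) or 2 mM (IDO2) for 20 h at 37 °C. Read-out was TCA fixation, 65 °C hydrolysis, then p-dimethylaminobenzaldehyde colour.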

[3] = target: T2, Indoleamine 2,3-dioxygenase 2 (Homo sapiens) (UniProt Q6ZQW0); assay: Inhibition of IDO2 (unknown origin) at 200 uM using L-tryptophan as substrate by spectrophotometric method relative to control
T2 sequence (whole entry): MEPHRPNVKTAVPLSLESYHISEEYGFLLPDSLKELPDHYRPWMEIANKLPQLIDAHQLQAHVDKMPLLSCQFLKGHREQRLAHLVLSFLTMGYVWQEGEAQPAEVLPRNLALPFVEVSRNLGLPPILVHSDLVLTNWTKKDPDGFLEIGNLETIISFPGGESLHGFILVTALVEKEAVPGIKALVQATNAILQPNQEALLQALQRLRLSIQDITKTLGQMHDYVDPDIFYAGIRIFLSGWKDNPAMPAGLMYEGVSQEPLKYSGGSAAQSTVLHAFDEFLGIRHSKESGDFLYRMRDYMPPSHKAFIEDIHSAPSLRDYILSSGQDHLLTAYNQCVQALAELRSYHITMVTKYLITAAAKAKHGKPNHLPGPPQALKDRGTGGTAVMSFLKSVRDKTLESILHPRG

[4] = target: T3, Tryptophan 2,3-dioxygenase (Homo sapiens, UniProt P48775); assay: Inhibition of human TDO expressed in human T-REx cells using L-tryptophan as substrate after 20 hrs; assay type: cell-based; procedure, shortened: as §1
Target sequence in this assay (P48775 whole entry): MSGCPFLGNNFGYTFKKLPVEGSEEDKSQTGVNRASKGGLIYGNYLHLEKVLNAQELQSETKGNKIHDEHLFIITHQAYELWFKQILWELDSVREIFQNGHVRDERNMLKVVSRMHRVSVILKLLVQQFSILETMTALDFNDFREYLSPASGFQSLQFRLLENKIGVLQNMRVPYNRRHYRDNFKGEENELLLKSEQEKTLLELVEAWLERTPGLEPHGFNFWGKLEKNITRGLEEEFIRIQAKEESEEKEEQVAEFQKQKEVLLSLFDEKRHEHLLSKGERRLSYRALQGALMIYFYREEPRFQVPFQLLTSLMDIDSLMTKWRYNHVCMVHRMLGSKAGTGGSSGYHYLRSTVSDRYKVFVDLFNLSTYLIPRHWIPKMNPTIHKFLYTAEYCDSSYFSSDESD

[5] = target: T3, Tryptophan 2,3-dioxygenase; assay: Inhibition of TDO (unknown origin) at 200 uM using L-tryptophan as substrate by spectrophotometric method relative to control
Target sequence in this assay (P48775 whole entry, looked up): as the sequence (P48775 whole entry) above

[6] = target: T4, Indoleamine 2,3-dioxygenase 1 (Homo sapiens, UniProt P14902); assay: Inhibition of IDO1 in human HeLa cells using L-tryptophan as substrate after 20 hrs; assay type: cell-based; procedure, shortened: as §1
Target sequence in this assay (P14902 whole entry): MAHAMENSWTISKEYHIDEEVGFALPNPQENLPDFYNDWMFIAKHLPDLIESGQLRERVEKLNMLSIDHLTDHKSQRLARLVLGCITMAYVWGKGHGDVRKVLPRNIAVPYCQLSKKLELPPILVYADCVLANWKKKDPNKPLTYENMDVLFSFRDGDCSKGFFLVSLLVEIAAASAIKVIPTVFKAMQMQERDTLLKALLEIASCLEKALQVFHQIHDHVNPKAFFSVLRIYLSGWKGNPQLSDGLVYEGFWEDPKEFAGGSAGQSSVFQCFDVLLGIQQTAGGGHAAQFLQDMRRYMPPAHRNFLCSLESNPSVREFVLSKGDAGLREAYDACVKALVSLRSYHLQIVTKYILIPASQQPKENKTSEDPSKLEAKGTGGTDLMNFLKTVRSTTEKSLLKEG

[7] = target: T4, Indoleamine 2,3-dioxygenase 1; assay: Inhibition of IDO1 (unknown origin) at 200 uM using L-tryptophan as substrate by spectrophotometric method relative to control
Target sequence in this assay (P14902 whole entry, looked up): as the sequence (P14902 whole entry) above

[8] = target: T2, Indoleamine 2,3-dioxygenase 2 (Homo sapiens); assay: Inhibition of IDO2 (unknown origin) at 100 uM using L-tryptophan as substrate by spectrophotometric method relative to control
[9] = target: T3, Tryptophan 2,3-dioxygenase; assay: Inhibition of TDO (unknown origin) at 100 uM using L-tryptophan as substrate by spectrophotometric method relative to control
Target sequence in this assay (P48775 whole entry, looked up): as the sequence (P48775 whole entry) above

[10] = target: T4, Indoleamine 2,3-dioxygenase 1; assay: Inhibition of IDO1 (unknown origin) at 100 uM using L-tryptophan as substrate by spectrophotometric method relative to control
Target sequence in this assay (P14902 whole entry, looked up): as the sequence (P14902 whole entry) above

[11] = target: T3, Tryptophan 2,3-dioxygenase; assay: Inhibition of TDO (unknown origin) using L-tryptophan as substrate by spectrophotometric method
Target sequence in this assay (P48775 whole entry): as the sequence (P48775 whole entry) above

[12] = target: T4, Indoleamine 2,3-dioxygenase 1; assay: Inhibition of IDO1 (unknown origin) using L-tryptophan as substrate by spectrophotometric method
Target sequence in this assay (P14902 whole entry): as the sequence (P14902 whole entry) above

[13] = Selectivity ratio of IC50 for inhibition of mouse IDO2 expressed in human T-REx cells to IC50 for inhibition of IDO1 in human HeLa cells; assay type: cell-based; procedure, shortened: as §1
Homo sapiens [14] = organism: Homo sapiens; assay: Selectivity ratio of IC50 for inhibition of human TDO expressed in human T-REx cells to IC50 for inhibition of IDO1 in human HeLa cells; assay type: cell-based; procedure, shortened: as §1
Homo sapiens [15] = organism: Homo sapiens; assay: Selectivity ratio of IC50 for inhibition of mouse IDO2 expressed in human T-REx cells to IC50 for inhibition of human TDO expressed in human T-REx cells; assay type: cell-based; procedure, shortened: as §1

Row | SMILES | viability [1] [%] | IC50 [2] [µM] | inhibition [3] [%] | IC50 [4] [µM] | inhibition [5] [%] | IC50 [6] [µM] | inhibition [7] [%] | inhibition [8] [%] | inhibition [9] [%] | inhibition [10] [%] | IC50 [11] [µM] | IC50 ([6]; hela) [µM] | IC50 [12] [µM] | Ratio IC50 [13] | Ratio IC50 (Homo sapiens [14]) | Ratio IC50 (Homo sapiens [15])
1 | NOC(c1ccccc1)c1ccc(O)cc1 (stereo not drawn) | ≥ 80 | 12.6 | 72.3 | 29.8 | 48.7 | 2.89 | 18.3 | – | – | – | – | – | – | – | – | –
2 | NOC(c1ccccc1)C1CCCCC1 (stereo not drawn) | ≥ 80 | 40.2 | – | 2770 | – | 21 | – | 88.6 | 43.6 | 76 | – | – | – | – | – | –
3 | NOC(c1ccccc1)c1cccc(C(F)(F)F)c1 (stereo not drawn) | ≥ 80 | 24.7 | – | 13.6 | – | – | – | – | > 95 | 18 | 12 | 1.73 | – | – | – | –
4 | COc1ccccc1C(ON)c1ccccc1 (stereo not drawn) | ≥ 80 | 16.5 | – | 48.8 | – | – | – | 80 | – | > 95 | – | 1.11 | 23 | – | – | –
5 | NS(=O)(=O)NCCNc1nonc1C(=NO)Nc1ccc(F)c(Br)c1 [EPACADOSTAT] | ≥ 80 | 18.9 | – | 25.2 | – | – | – | – | – | – | – | – | – | – | – | –
6 | O=C1CC(c2c[nH]c3ccc(F)cc23)C(=O)N1 (stereo not drawn) [PF-06840003] | ≥ 80 | 327 | – | 378 | – | – | – | – | – | – | – | – | – | – | – | –
7 | NOC(c1ccc(F)cc1)c1ccc(F)cc1 | ≥ 80 | 12.1 | – | 5.15 | – | 1.68 | – | 73.6 | > 95 | > 95 | 9 | – | 9 | – | – | –
8 | NOC(c1ccccc1)c1ccc(F)cc1F (stereo not drawn) | 60 | 18.9 | – | 6.37 | – | 1.21 | – | 46 | 90.3 | > 95 | – | – | 7 | – | – | –
9 | NOC(c1ccc(Cl)cc1)c1ccc(Cl)cc1 | ≥ 80 | 12.5 | – | 4.53 | – | 1.09 | – | 69.3 | > 95 | > 95 | 2 | – | 3 | – | – | –
10 | NOC(c1ccccc1)c1cccc(C(F)(F)F)c1F (stereo not drawn) | ≥ 80 | 16.8 | – | 5.62 | – | 0.933 | – | 81.1 | 93.2 | > 95 | – | – | 6 | – | – | –
11 | NOC(c1ccccc1)c1cccc(F)c1 (stereo not drawn) | ≥ 80 | 9.99 | – | 6.21 | – | 0.939 | – | 82 | > 95 | > 95 | 6 | – | 5 | – | – | –
12 | NOC(c1ccccc1)c1cccc(Br)c1 (stereo not drawn) | 60 | 11.8 | – | 7.15 | – | 0.59 | – | 77.6 | 92.6 | > 95 | – | – | 1 | – | – | –
13 | NOC(c1ccccc1)c1cc(C(F)(F)F)ccc1F (stereo not drawn) | ≥ 80 | 8.94 | – | 9.02 | – | 1.09 | – | 73.8 | 73.4 | > 95 | – | – | 8 | – | – | –
14 | NOC(c1ccccc1)c1ccc(Cl)cc1 (stereo not drawn) | ≥ 80 | 27.8 | – | 23.7 | – | 7.15 | – | 74.3 | > 95 | > 95 | 5 | – | 5 | – | – | –
15 | NOC(c1ccccc1)c1ccccc1Br (stereo not drawn) | ≥ 80 | 12.3 | – | 22.5 | – | 1.46 | – | 81 | 90.4 | > 95 | – | – | 17 | 5 to 10 | 5 to 10 | –
16 | NOC(c1ccccc1)c1ccccc1F (stereo not drawn) | ≥ 80 | 30.5 | – | 3.92 | – | 1.26 | – | 77.8 | 87.2 | > 95 | – | – | 12 | 10 | – | 10
17 | NOC(c1ccccc1)c1ccsc1 (stereo not drawn) | ≥ 80 | 49.9 | – | 4.41 | – | 3.36 | – | 76.5 | 93.3 | 83 | – | – | – | 10 | – | 10
18 | NOC(c1ccccc1)c1cccc(Cl)c1Cl (stereo not drawn) | ≥ 80 | 8.95 | – | 4.54 | – | 1.87 | – | 72.4 | > 95 | > 95 | 9 | – | 8 | – | – | –
19 | NOC(CCc1cccc(Cl)c1)c1ccccc1 (stereo not drawn) | ≥ 80 | 20.5 | – | 58.7 | – | 6.74 | – | 78.1 | 93.1 | > 95 | – | – | 7 | – | – | –
20 | NOC(c1ccccc1)c1cc(C(F)(F)F)cc(C(F)(F)F)c1 (stereo not drawn) | 60 | 14.5 | 53.3 | 77.4 | 50.8 | 3.35 | 56 | – | – | – | – | – | – | – | – | –
21 | NOC(c1ccccc1)c1cc(F)cc(F)c1 (stereo not drawn) | ≥ 80 | 8.75 | – | 3.48 | – | 0.357 | – | 83 | 92.6 | > 95 | – | – | 4 | – | – | –
